Data taken from ChEMBL document CHEMBL4270633, “Discovery of novel vinyl sulfone derivatives as anti-tumor agents with microtubule polymerization inhibitory and vascular disrupting activities” (Eur J Med Chem, 2018).
pIC50: −log10 of the molar value. Activity calls are given as the source filed them. The calls are words filed in the database; no cut-off is given here.

How the values were obtained:
[1] = test system: K562; assay: Cell cycle arrest in human K562 cells assessed as accumulation at S phase at 0.02 uM after 48 hrs by propidium iodide staining based flow cytometry (reference value: 49.41%); type: functional
[2] = test system: K562; assay: Induction of apoptosis in human K562 cells at 0.005 uM after 48 hrs by Annexin V-FITC/propidium iodide staining based flow cytometry (reference value: 1.46%); type: functional
Method in brief: (§1)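 K562 cells treated 48 h at 0, 0.05, 0.1, 0.2 µM or 0, 0.005, 0.010, 0.020 µM. Washed in PBS, resuspended in Annexin V binding buffer and stained 15 min in the dark. Early plus late apoptotic fractions quantified by flow-cytometric quadrant analysis.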

[3] = test system: K562; assay: Cell cycle arrest in human K562 cells assessed as accumulation at G1 phase at 0.02 uM after 48 hrs by propidium iodide staining based flow cytometry (reference value: 41.08%); type: functional
[4] = test system: HepG2; assay: Antiproliferative activity against human HepG2 cells after 72 hrs by MTT assay; type: functional, cell-based; conditions: HepG2, 72 h
Method in brief: (§2)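 Cells seeded and held 24 h at 37 °C, 5% CO2, then exposed to a concentration series in medium with 0.1% DMSO for 72 h. MTT (5 mg/mL in PBS) added for 4 h and OD read at 490 nm. IC50 taken from dose-response curves; mean ± SD of at least three independent experiments.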

[5] = test system: K562; assay: Cell cycle arrest in human K562 cells assessed as accumulation at G2 phase at 0.02 uM after 48 hrs by propidium iodide staining based flow cytometry (reference value: 9.51%); type: functional
[6] = test system: K562; assay: Disruption of microtubule network in human K562 cells at 0.005 to 0.02 uM after 24 hrs by DAPI staining based immunofluorescent microscopic method; type: cell-based
Method in brief: (§3)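 K562 cells exposed for 24 h to 0.1% DMSO vehicle or to 0.05, 0.10, 0.20 µM or 0.005, 0.010, 0.020 µM. Fixed in 4% paraformaldehyde, blocked with goat serum 20 min at room temperature, then anti-α-tubulin antibody 2 h at 37 °C. Fluorescent antibody staining, DAPI nuclear counterstain, fluorescence microscopy.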

[7] = test system: K562; assay: Antiproliferative activity against human K562 cells after 72 hrs by MTT assay; type: functional, cell-based; conditions: K562, 72 h; method in brief: as §2
[8] = test system: K562; assay: Induction of apoptosis in human K562 cells at 0.02 uM after 48 hrs by Annexin V-FITC/propidium iodide staining based flow cytometry (reference value: 1.46%); type: functional; method in brief: as §1
[9] = test system: K562; assay: Cell cycle arrest in human K562 cells assessed as accumulation at S phase at 0.01 uM after 48 hrs by propidium iodide staining based flow cytometry (reference value: 49.41%); type: functional
[10] = test system: H22; assay: Antitumor activity against mouse H22 cells implanted in ICR mouse assessed as tumor growth inhibition at 15 mg/kg, iv administered once daily for 21 consecutive days relative to control; type: functional; conditions: read-out: TGI
Method in brief: (§4)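 Male ICR mice, five weeks old, inoculated s.c. in the right flank with 1 × 10^6 H22 cells. After one day, randomized into groups of six. Given i.v. 15 or 30 mg/kg daily for 21 days in 10% DMF/2% Tween 80/88% saline, or 8 mg/kg every 2 days; vehicle control given i.v. Tumors excised and weighed; inhibition (%) = (1 − treated/control mean tumor weight) × 100.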

[11] = test system: K562; assay: Cell cycle arrest in human K562 cells assessed as accumulation at G1 phase at 0.005 uM after 48 hrs by propidium iodide staining based flow cytometry (reference value: 41.08%); type: functional
[12] = test system: K562; assay: Cell cycle arrest in human K562 cells assessed as accumulation at G2 phase at 0.01 uM after 48 hrs by propidium iodide staining based flow cytometry (reference value: 9.51%); type: functional
[13] = test system: H22; assay: Antitumor activity against mouse H22 cells implanted in ICR mouse assessed as tumor growth inhibition at 30 mg/kg, iv administered once daily for 21 consecutive days relative to control; type: functional; conditions: read-out: TGI; method in brief: as §4
[14] = test system: K562; assay: Cell cycle arrest in human K562 cells assessed as accumulation at G2 phase at 0.005 uM after 48 hrs by propidium iodide staining based flow cytometry (reference value: 9.51%); type: functional
[15] = test system: K562; assay: Induction of apoptosis in human K562 cells after 48 hrs by Annexin V-FITC/propidium iodide staining based flow cytometry; type: functional, cell-based; method in brief: as §1
[16] = Inhibition of porcine brain tubulin polymerization after 30 mins by spectrophotometric method; design: species or system Sus scrofa
Method in brief: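 Purified tubulin (2 mg/mL) in PEM buffer (80 mM PIPES pH 6.9, 0.5 mM EGTA, 2 mM MgCl2, 15% glycerol), preincubated on ice with compound or DMSO vehicle, then GTP added. Absorbance at 340 nm followed at 37 °C for 30 min. IC50 derived from area under the polymerization curve.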

[17] = test system: HUVEC; assay: Antivascular activity against HUVEC assessed as reduction in wound closure after 24 hrs by phase contrast microscopic method; type: functional, cell-based; conditions: Homo sapiens
Method in brief: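 Scratch wounds made with a sterile 200 µL pipette tip, then treated at 0.05, 0.10, 0.20 µM or 0.005, 0.010, 0.020 µM. Phase-contrast images taken at 0 h and 24 h after treatment.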

[18] = test system: K562; assay: Antiproliferative activity against human K562 cells at 1 uM after 72 hrs by MTT assay; type: functional, cell-based
[19] = test system: K562; assay: Cell cycle arrest in human K562 cells assessed as accumulation at G1 phase at 0.01 uM after 48 hrs by propidium iodide staining based flow cytometry (reference value: 41.08%); type: functional
[20] = test system: A549; assay: Antiproliferative activity against human A549 cells after 72 hrs by MTT assay; type: functional, cell-based; conditions: A549, 72 h; method in brief: as §2
[21] = test system: K562; assay: Cell cycle arrest in human K562 cells assessed as accumulation at S phase at 0.005 uM after 48 hrs by propidium iodide staining based flow cytometry (reference value: 49.41%); type: functional
[22] = test system: K562; assay: Induction of apoptosis in human K562 cells at 0.01 uM after 48 hrs by Annexin V-FITC/propidium iodide staining based flow cytometry (reference value: 1.46%)
[23] = test system: Mus musculus; assay: Toxicity in ICR mouse implanted with mouse H22 cells assessed as decrease in body weight at 15 to 30 mg/kg, iv administered once daily for 21 consecutive days; type: organism-based; conditions: in vivo
Method in brief: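 H22 s.c. allograft in male ICR mice, groups of six. Dosing i.v. at 15 or 30 mg/kg once daily for 21 days (10% DMF/2% Tween 80/88% saline), or 8 mg/kg once every 2 days. Body weight recorded every 2 days.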

[24] = test system: K562; assay: Cell cycle arrest in human K562 cells assessed as accumulation at S phase at 0.1 uM after 48 hrs by propidium iodide staining based flow cytometry (reference value: 30.13%); type: functional
[25] = test system: K562; assay: Cell cycle arrest in human K562 cells assessed as accumulation at G2 phase at 0.1 uM after 48 hrs by propidium iodide staining based flow cytometry (reference value: 9.1%); type: functional
[26] = test system: K562; assay: Disruption of microtubule network in human K562 cells after 24 hrs by DAPI staining based immunofluorescent microscopic method; type: cell-based; method in brief: as §3
[27] = test system: K562; assay: Induction of apoptosis in human K562 cells at 0.1 uM after 48 hrs by Annexin V-FITC/propidium iodide staining based flow cytometry (reference value: 1.46%); type: functional; method in brief: as §1
[28] = test system: HUVEC; assay: Antivascular activity against HUVEC assessed as reduction in tube formation at 005 to 0.2 uM after 6 hrs by inverted microscopic based matrigel method; type: functional, cell-based; conditions: Homo sapiens
Method in brief: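 Matrigel thawed at 4 °C overnight and polymerized 30 min at 37 °C. HUVECs in DMEM seeded at 50,000 cells/well, then exposed to compound or vehicle for 6 h at 37 °C. Tube morphology examined by inverted microscopy.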

[29] = test system: K562; assay: Cell cycle arrest in human K562 cells assessed as accumulation at G2 phase at 0.05 uM after 48 hrs by propidium iodide staining based flow cytometry (reference value: 9.1%); type: functional
[30] = test system: K562; assay: Cell cycle arrest in human K562 cells assessed as accumulation at G2 phase at 0.2 uM after 48 hrs by propidium iodide staining based flow cytometry (reference value: 9.1%); type: functional
[31] = test system: K562; assay: Induction of apoptosis in human K562 cells at 0.2 uM after 48 hrs by Annexin V-FITC/propidium iodide staining based flow cytometry (reference value: 1.46%); type: functional; method in brief: as §1
[32] = test system: K562; assay: Cell cycle arrest in human K562 cells assessed as accumulation at G1 phase at 0.2 uM after 48 hrs by propidium iodide staining based flow cytometry (reference value: 60.77%); type: functional
[33] = test system: K562; assay: Cell cycle arrest in human K562 cells assessed as accumulation at G1 phase at 0.1 uM after 48 hrs by propidium iodide staining based flow cytometry (reference value: 60.77%); type: functional
[34] = test system: K562; assay: Cell cycle arrest in human K562 cells assessed as accumulation at S phase at 0.05 uM after 48 hrs by propidium iodide staining based flow cytometry (reference value: 30.13%); type: functional
[35] = test system: K562; assay: Cell cycle arrest in human K562 cells assessed as accumulation at G2/M phase after 48 hrs by propidium iodide staining based flow cytometry; type: functional
[36] = test system: K562; assay: Cell cycle arrest in human K562 cells assessed as accumulation at S phase at 0.2 uM after 48 hrs by propidium iodide staining based flow cytometry (reference value: 30.13%); type: functional
[37] = test system: K562; assay: Induction of apoptosis in human K562 cells at 0.05 uM after 48 hrs by Annexin V-FITC/propidium iodide staining based flow cytometry (reference value: 1.46%); type: functional; method in brief: as §1
[38] = test system: H22; assay: Antitumor activity against mouse H22 cells implanted in ICR mouse assessed as tumor growth inhibition administered iv once daily for 21 consecutive days; type: functional, organism-based; method in brief: as §4
[39] = test system: K562; assay: Cell cycle arrest in human K562 cells assessed as accumulation at G1 phase at 0.05 uM after 48 hrs by propidium iodide staining based flow cytometry (reference value: 60.77%); type: functional

COc1ccc(/C=C\c2cc(OC)c(OC)c(OC)c2)cc1O [COMBRETASTATIN A4]
Activity [1]: 18.54% | Activity [2]: 25.28% | Activity [3]: 56.51% | pIC50 [4]: 7.92 | Activity [5]: 24.95% | Activity [6]: Active | pIC50 [7]: 7.68 | Activity [8]: 63.05% | Activity [9]: 16.25% | inhibition in vivo at 15 mg/kg [10]: 45% | Activity [11]: 46.14% | Activity [12]: 22.59% | inhibition in vivo at 30 mg/kg [13]: 56.7% | Activity [14]: 13.84% | Activity [15]: Dose-dependent effect | pIC50 [16]: 5.66 | Activity [17]: Dose-dependent effect | Activity [18]: Active | Activity [19]: 61.16% | pIC50 [20]: 7.43 | Activity [21]: 40.02% | Activity [22]: 53.05%

COc1ccc(/C=C/S(=O)(=O)c2cc(OC)c(OC)c(OC)c2)cc1N
Activity [23]: Non-Toxic | pIC50 [4]: 6.66 | pIC50 [7]: 6.89 | Activity [24]: 36.7% | Activity [25]: 16.15% | Activity [26]: Dose-dependent effect | Activity [27]: 22.65% | Activity [28]: Active | Activity [29]: 13.05% | inhibition in vivo at 15 mg/kg [10]: 53.4% | Activity [30]: 21.99% | Activity [31]: 49.29% | inhibition in vivo at 30 mg/kg [13]: 65.4% | Activity [15]: Dose-dependent effect | Activity [32]: 39.7% | Activity [33]: 47.15% | Activity [34]: 33.88% | pIC50 [16]: 5.37 | Activity [17]: Dose-dependent effect | Activity [35]: Dose-dependent effect | Activity [36]: 38.31% | pIC50 [20]: 6.22 | Activity [37]: 17.88% | TGI [38]: Dose-dependent effect | Activity [39]: 53.07%
